Here are results for 14 molecules from ChEMBL document CHEMBL1136734, “Discovery of tyrosine-based potent and selective melanocortin-1 receptor small-molecule agonists with anti-inflammatory properties” (J Med Chem, 2003).

Usually EC50 stands for the concentration at which the effect is half-maximal. A higher EC50 goes with a need for much substance. By IC50 is commonly meant the point on the concentration scale where inhibition reaches its midpoint. A high value points to weaker potency in that assay. One may read the half-life as the time in which the quantity being followed falls by half. High values mean slow loss, low ones fast loss. Broadly, the clearance is a measure of how efficiently the substance is removed, as volume per time. Lower therefore signals inefficient removal. What is called MRT is the average time that molecules of a dose stay in the body. As usually defined, the Cmax is the maximum level reached in the sampled fluid or tissue.

Series [1] concerns the target T1, Melanocortin receptor 4 (Homo sapiens, UniProt P32245). The series is described as follows: In vitro effective concentration towards human Melanocortin 4 receptor (MC4R) was determined by a SPA-based cAMP assay in melanoma cells. It counts as cell-based.
Series [2] deals with T2, Melanocortin receptor 5 (Homo sapiens, UniProt P33032). In words: In vitro effective concentration towards human Melanocortin 5 receptor (MC5R) was determined by a SPA-based cAMP assay in melanoma cells. It counts as cell-based. In general terms: cAMP levels reflect the balance of adenylyl cyclase and phosphodiesterase activity.
Series [3] has as its target T3, Melanocyte-stimulating hormone receptor (Homo sapiens, UniProt Q01726). In words: In vitro effective concentration towards human Melanocortin 1 receptor (MC1R) in SPA-based cAMP assay in melanoma cells. In kind it is cell-based.
Target sequence in this assay (Q01726 whole entry): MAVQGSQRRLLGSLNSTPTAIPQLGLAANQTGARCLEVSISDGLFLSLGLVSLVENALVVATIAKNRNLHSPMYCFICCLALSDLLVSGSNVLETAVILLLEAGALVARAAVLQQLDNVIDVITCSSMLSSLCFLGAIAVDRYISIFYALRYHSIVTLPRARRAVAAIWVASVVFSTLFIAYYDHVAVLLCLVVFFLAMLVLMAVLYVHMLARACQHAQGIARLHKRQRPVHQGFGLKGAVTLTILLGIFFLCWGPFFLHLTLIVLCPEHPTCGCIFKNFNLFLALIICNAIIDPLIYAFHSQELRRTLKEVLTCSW
Series [4] concerns the target T4, Melanocortin receptor 3 (Homo sapiens, UniProt P41968). In words: In vitro effective concentration towards human Melanocortin 3 receptor (MC3R) was determined by a SPA-based cAMP assay in melanoma cells. It counts as cell-based.
Series [5] concerns the target T3, Melanocyte-stimulating hormone receptor. The series is described as follows: In vitro inhibitory concentration against human Melanocortin 1 receptor (MC1R).
Target sequence in this assay (Q01726 whole entry): as above
Series [6] addresses T4, Melanocortin receptor 3. In words: In vitro intrinsic activity against human Melanocortin 3 receptor (MC3R).
In series [7] the target is T2, Melanocortin receptor 5. In words: In vitro intrinsic activity against human Melanocortin 5 receptor (MC5R). In short, it runs like this: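 A SPA-based cAMP assay was run in CHO cells overexpressing human MC-5R. EC50 and intrinsic activity (%) are given ± SEM.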
Series [8] has as its target T1, Melanocortin receptor 4. In words: In vitro intrinsic activity against human Melanocortin 4 receptor (MC4R).
In series [9] the target is T3, Melanocyte-stimulating hormone receptor. The series is described as follows: In vitro intrinsic activity against human Melanocortin 1 receptor (MC1R).
Target sequence in this assay (Q01726 whole entry, looked up): as the sequence (Q01726 whole entry) above
A short description of series [10]: Half life by intravenous administration of 6.8 umol/kg dose in mice. It counts as ADME, organism-based. As to conditions: mouse, in vivo. In short, it runs like this: (§1)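 Balb/c mice (n = 3) given a single intravenous dose of 6.8 μmol/kg in 50:50 PEG400–water, with plasma pharmacokinetic parameters derived from the concentration–time profile.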
Series [11] has as its target T4, Melanocortin receptor 3. The series is described as follows: In vitro inhibitory concentration against human Melanocortin 3 receptor (MC3R).
A short description of series [12]: Vss value was determined by intravenous administration of 6.8 umol/kg dose in mice. To be noted: mouse, in vivo, read-out: Vss. It counts as ADME, organism-based. In short, it runs like this: as §1
Series [13] is described as follows: Cl value was determined by intravenous administration of 6.8 umol/kg dose in mice. As to conditions: mouse, in vivo. It counts as ADME, organism-based. Put shortly: as §1
A short description of series [14]: MRT value was determined by intravenous administration of 6.8 umol/kg dose in mice. It counts as ADME, organism-based. As to conditions: mouse, in vivo. In short, it runs like this: as §1
A short description of series [15]: Cmax value was evaluated in mice by intravenous administration of 6.8 umol/kg dose. In kind it is ADME, organism-based. Set-up: dose 6.8 umol/kg, route intravenous. To be noted: mouse, in vivo. In short, it runs like this: as §1
In series [16] the target is T4, Melanocortin receptor 3. The series is described as follows: In vitro effective concentration towards human Melanocortin-3 receptor (MC3R) was determined by a SPA-based cAMP assay in melanoma cells. In kind it is cell-based.

Active and inactive are the calls of the source. No cut-off for these calls is given here.

T2 sequence (P33032 whole entry): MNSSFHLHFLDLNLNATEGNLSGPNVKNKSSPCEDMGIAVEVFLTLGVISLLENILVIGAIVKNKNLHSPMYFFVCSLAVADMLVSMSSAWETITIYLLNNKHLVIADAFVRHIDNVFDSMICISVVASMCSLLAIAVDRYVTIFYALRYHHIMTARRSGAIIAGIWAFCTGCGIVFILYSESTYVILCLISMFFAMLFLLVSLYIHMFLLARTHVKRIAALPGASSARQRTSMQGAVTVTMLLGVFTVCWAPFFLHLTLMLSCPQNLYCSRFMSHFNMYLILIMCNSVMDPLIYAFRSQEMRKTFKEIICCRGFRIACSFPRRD
T4 sequence (P41968 whole entry): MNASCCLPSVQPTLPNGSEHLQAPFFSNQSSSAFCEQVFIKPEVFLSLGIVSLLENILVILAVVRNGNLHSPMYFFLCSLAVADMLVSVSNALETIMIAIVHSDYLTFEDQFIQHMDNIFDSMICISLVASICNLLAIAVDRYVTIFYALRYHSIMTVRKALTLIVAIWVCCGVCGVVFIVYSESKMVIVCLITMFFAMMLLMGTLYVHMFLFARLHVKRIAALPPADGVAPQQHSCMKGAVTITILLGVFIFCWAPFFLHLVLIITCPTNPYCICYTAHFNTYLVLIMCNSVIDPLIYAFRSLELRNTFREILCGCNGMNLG
T1 sequence (P32245 whole entry): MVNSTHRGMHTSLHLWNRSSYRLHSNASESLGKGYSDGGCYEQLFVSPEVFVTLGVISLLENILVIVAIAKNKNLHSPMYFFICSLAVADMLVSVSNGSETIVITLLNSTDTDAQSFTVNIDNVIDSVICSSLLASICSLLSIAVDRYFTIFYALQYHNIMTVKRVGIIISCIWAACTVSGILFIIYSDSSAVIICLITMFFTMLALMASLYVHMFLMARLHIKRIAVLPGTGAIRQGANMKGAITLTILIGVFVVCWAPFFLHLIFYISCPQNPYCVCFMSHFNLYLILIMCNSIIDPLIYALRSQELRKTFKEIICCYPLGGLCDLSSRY

`CCCC(=O)C1(c2ccccc2)CCN(C(=O)[C@@H](Cc2ccc(OC)cc2)NC(=O)[C@H](N)Cc2cnc[nH]2)CC1`: the EC50 in series [1] was 630 nM; in series [2], 10 µM; in series [3] it was 1.5 nM; in series [4] it was 1700 nM. The same molecule gave an IC50 in series [5] of 32 nM.

Consider `CCCC(=O)C1(c2ccccc2)CCN(C(=O)[C@@H](Cc2ccc(OC)cc2)NC(=O)[C@@H](Cc2c[nH]cn2)NC(C)=O)CC1`, for which the EC50 turned out to be 23 nM in series [1], 3.9 µM in series [2], 0.35 nM in series [3] and 2200 nM in series [4]. The Intrinsic activity in series [6] worked out at 90%; in [7], 90%; in series [8], 96%; in [9], 96%. In [5], this molecule displayed an IC50 of 5.1 nM.

Regarding `COc1ccc(C[C@@H](NC(=O)[C@H]2Cc3ccccc3CN2)C(=O)N2CCC3(CC2)CN(S(C)(=O)=O)c2ccccc23)cc1`, the EC50 was determined as 40 nM in [1] and 220 nM in [3]. Further, the results for the Intrinsic activity in series [8] and in [9] were 95% and 80%, respectively.

For the molecule `CCCC(=O)C1(c2ccccc2)CCN(C(=O)[C@@H](Cc2ccc(OC)cc2)NC(=O)[C@H](O)Cc2c[nH]cn2)CC1`, the Intrinsic activity turned out to be 85% in series [6], 20% in series [7], 95% in [8] and 90% in series [9].

Regarding `CCCC(=O)C1(c2ccccc2)CCN(C(=O)[C@@H](Cc2ccc(OC)cc2)NC(=O)CCc2cnc[nH]2)CC1`, the EC50 turned out to be 840 nM in series [1], 9.4 µM in series [2], 2.5 nM in series [3] and 7000 nM in [4]. In series [5], this molecule showed an IC50 of 18 nM.

Regarding `CCCC(=O)C1(c2ccccc2)CCN(C(=O)[C@@H](Cc2ccc(OC)cc2)NC(=O)[C@@H](Cc2cnc[nH]2)NC(=O)c2ccccc2)CC1`, the EC50 in [1] amounted to 2.9 nM; in series [2] it was 2.1 µM; in series [3] it was 0.19 nM; in [4], 250 nM. This molecule also registered an IC50 in [5] of 3.1 nM.

Take `CCCC(=O)C1(c2ccccc2)CCN(C(=O)[C@@H](Cc2ccc(OC)cc2)NC(=O)[C@@H](Cc2c[nH]cn2)NC(=O)c2ccccc2)CC1`: the Intrinsic activity in series [6] is 100%; in series [7], 65%; in [8] it was 95%; in series [9], 98%.

Consider `CCCC(=O)C1(c2ccccc2)CCN(C(=O)[C@@H](Cc2ccc(OC)cc2)NC(=O)[C@@H](N)Cc2cncn2C)CC1`, for which the EC50 in series [1] is 2600 nM; in series [2], 4.4 µM; in series [3], 28 nM. The molecule further had a half-life in series [10] of 90 min. Besides, the NA entry in series [11] is “inactive”. In addition, in [12], the Vd amounted to 8.2 L/kg. The Intrinsic activity in [6] was found to be 2.1%; in series [7], 15%; in series [8] it was 39%; in series [9], 92%. Also, the clearance in series [13] stood at 110 mL/min/kg. The molecule also displayed an MRT in [14] of 1.2 h. The peak level in series [15] (Cmax) was 2200 nM. In series [5], this molecule returned an IC50 of 120 nM.

Take `CCCC(=O)C1(c2ccccc2)CCN(C(=O)[C@@H](Cc2ccc(OC)cc2)NC(=O)[C@@H](N)Cc2cnc[nH]2)CC1`: the EC50 in [3] worked out at 400 nM. Besides, in [5], half-maximal inhibition (IC50) was put at 1300 nM.

Regarding `CCCC(=O)C1(c2ccccc2)CCN(C(=O)[C@@H](Cc2ccc(OC)cc2)NC(=O)[C@@H](N)Cc2c[nH]cn2)CC1`, the Intrinsic activity in series [9] came out at 67%.

`CCCC(=O)C1(c2ccccc2)CCN(C(=O)[C@@H](Cc2ccc(OC)cc2)NC(=O)[C@H](N)Cc2cncn2C)CC1` yielded an EC50 in series [3] of 510 nM. For the same molecule, the Intrinsic activity in series [9] amounted to 34%. Moreover, in series [5], 1500 nM corresponded to half-maximal inhibition (IC50).

As to `CCCC(=O)C1(c2ccccc2)CCN(C(=O)[C@@H](Cc2ccc(OC)cc2)NC(=O)[C@H](O)Cc2cnc[nH]2)CC1`, the EC50 is 77 nM in series [1], 3.9 µM in series [16], 2.7 µM in [2] and 3.8 nM in series [3]. In series [5], the IC50 amounted to 5.5 nM.

With `CCCC(=O)C1(c2ccccc2)CCN(C(=O)[C@@H](Cc2ccc(OC)cc2)NC(=O)[C@H](N)Cc2c[nH]cn2)CC1`, the Intrinsic activity was 98% in series [6], 40% in series [7], 103% in series [8] and 93% in series [9].

On to `CCCC(=O)C1(c2ccccc2)CCN(C(=O)[C@@H](Cc2ccc(OC)cc2)NC(=O)CCc2c[nH]cn2)CC1`, for which the Intrinsic activity in [6] was 85%; in series [7], 32%; in [8], 92%; in series [9] it was 97%.
